Compound activity from PubChem BioAssay.
E-sel inducer: induces E-selectin expression in human endothelial cells | HUVEC E-selectin immunofluorescence imaging; normalized: neutral wells 0, TNF-alpha wells 100 | activation, % at 7.58 µM | 0.37% of 260,000 active | AID 686992;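 active = mean E-selectin-positive cell signal at least 10% of the positive control, reached in at least 60% of replicates, without over 20% cell loss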
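Test system: HUVEC; input: 3,000 HUVEC/well; measured by: immunofluorescence imaging; read-out: % PE-positive cells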
SIRT5 block: inhibitors of human sirtuin-5 desuccinylase | AID 652115 | inhibition, % at 15 µM | Purified SirT5, succinyl-peptide AMC, trypsin-coupled fluorescence | 1.1% of 330,000 active; in the data active = inhibition above about 15%
Target sequence (Q9NXA8 whole entry, looked up): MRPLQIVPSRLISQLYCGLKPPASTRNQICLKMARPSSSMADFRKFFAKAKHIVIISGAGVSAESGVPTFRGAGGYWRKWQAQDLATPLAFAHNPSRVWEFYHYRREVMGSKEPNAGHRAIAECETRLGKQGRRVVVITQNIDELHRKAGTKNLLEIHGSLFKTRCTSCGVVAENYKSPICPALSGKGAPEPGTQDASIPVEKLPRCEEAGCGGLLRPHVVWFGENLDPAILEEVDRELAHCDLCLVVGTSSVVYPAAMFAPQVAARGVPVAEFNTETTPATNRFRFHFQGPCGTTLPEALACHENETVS
ERAP1 inh: blocks human ERAP1 aminopeptidase activity; Q9NZ08; recombinant ERAP1, Leu-AMC fluorescence, 60 min; inhibition, % at 10.7 µM; 0.15% of 340,000 active; AID 652197;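 active = mean replicate inhibition of at least 30%, or all replicates individually reaching that 30% level; inactive = mean below 30% and not every replicate reaching it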
S100A4 inh HTS: S100A4-myosin IIA interaction inhibition; AID 652163; 0.14% of 360,000 active; P26447; S100A4/TAMRA-MyoIIA peptide fluorescence polarization; inhibition, % at 10.7 µM;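 active = mean inhibition of at least 70% across replicates, with every replicate also reaching that level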
Target sequence (P26447 whole entry, looked up): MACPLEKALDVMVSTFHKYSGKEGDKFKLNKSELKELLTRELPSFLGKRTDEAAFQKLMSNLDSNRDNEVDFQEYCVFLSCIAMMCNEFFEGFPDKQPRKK
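Material: S100A4 monomer (human). Medium: Calcium-containing HEPES buffer, pH 7.2. Probe or stimulus: labelled myosin peptide probe, 5 nM. Compound dosing: one concentration per compound. Timing: polarization read 5 min after assay mix addition, stable 5–60 min. Benchmarks: DMSO as neutral control, TFP as positive control.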
MLL AF4-AF9 inh: blocks AF4 peptide binding to human AF9; inhibition, % at 10 µM; P42568; 0.47% of 350,000 active; AlphaScreen, biotin-AF4 peptide binding to FLAG-AF9; AID 651704;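 active = every replicate reaching a set inhibition limit, whatever the replicate mean, cut at about 25% in these data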
rRNA inh HTS: selective bacterial rRNA inhibition in E. coli; E. coli WT GFP vs humanized-ribosome RFP mutants, fluorescence, 24 h; active compounds read low; DMSO median 0, no signal -100; 1.6% of 350,000 active; GFP signal change (wild-type ribosome), % (no concentration beside the values);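 active = significant combined selectivity score with lowered wild-type GFP, culture density cut under 30%, mutant RFP and density less affected; inactive = any of these conditions unmet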
A number is an active result; . = inactive; / = no result shown. In the library only some 3.4% were active in any assay of this set; here they are far more common.

SMILES	E-sel inducer	SIRT5 block	ERAP1 inh	S100A4 inh HTS	MLL AF4-AF9 inh	rRNA inh HTS
C[N+](C)(C)CCCCCC(=O)/C=N/O	.	.	.	.	.	.
Fc1ccc(C2CCNCC2COc2ccc3c(c2)OCO3)cc1 (centres undefined)	.	.	.	.	32	.
O=C(Cc1ccccc1)N1CC2(C1)[C@@H](c1ccccc1)[C@H](CO)N2C(=O)Cc1ccccc1	.	.	.	.	.	.
NNC(=O)c1ccc(COc2ccc([N+](=O)[O-])cc2)o1	.	.	.	.	.	.
CC(=O)N(C)C[C@@H]1Oc2cc(C#CC3CCCC3)ccc2S(=O)(=O)N([C@H](C)CO)C[C@@H]1C	.	.	.	.	.	.
CC=Cc1ccc2n(c1=O)C[C@@H]1[C@@H](CO)[C@H](C(=O)NC3CCCC3)N(CCC)[C@H]21 (mixture of isomers)	.	15.4	.	.	.	.
CC(=O)N(C)C[C@H]1Oc2cc(-c3cncnc3)ccc2S(=O)(=O)N([C@@H](C)CO)C[C@@H]1C	.	.	.	.	.	.
COc1ccc(S(=O)(=O)Nc2ccc3c(c2)C(=O)N([C@@H](C)CO)C[C@@H](C)[C@@H](CN(C)S(=O)(=O)c2ccc(Cl)cc2)O3)cc1	.	/	/	/	/	.
Cc1ccc(S(=O)(=O)N(C)C[C@@H]2OCCCC[C@H](C)Oc3ccc(NS(=O)(=O)c4ccc(Cl)cc4)cc3C(=O)N([C@H](C)CO)C[C@H]2C)cc1	.	21	.	.	.	.
COc1ccc(S(=O)(=O)N(C)C[C@@H]2Oc3ccc(NS(=O)(=O)c4c(C)noc4C)cc3C(=O)N([C@@H](C)CO)C[C@H]2C)cc1	189	.	.	.	.	.
COc1cc(/C=C/C(=O)Nc2nnc(C(C)(C)C)s2)cc(OC)c1OC	.	/	/	/	/	/
CCOc1ccc(OCCn2c(=S)[nH]c3c(N)ncnc32)cc1	.	.	.	.	.	-31.4
CN(C)c1ccc(C(c2ccc(N(C)C)cc2)c2ccc([N+](=O)[O-])cc2)cc1	/	.	.	.	27.3	.
COc1cccc(C2Nc3ccc4ccccc4c3C3=C2C(=O)CCC3)c1O (centres undefined)	.	21.8	.	.	.	.
Cc1nnn(C23C[C@@H]4C[C@@H](CC(C(=O)N5CCN(c6ccccc6)CC5)(C4)C2)C3)n1	.	.	.	.	.	-31
Cc1ccccc1S(=O)(=O)N(C)C[C@H]1OCc2ccccc2-c2c(n(C)c3ccccc23)C(=O)N([C@@H](C)CO)C[C@@H]1C	.	22	.	.	.	.
CO[C@H]1CN(C)C(=O)c2ccc(NC(=O)Nc3ccccc3)cc2OC[C@H](C)N(C(=O)Nc2c(C)noc2C)C[C@@H]1C	.	.	.	.	.	.
COc1ccc(C#Cc2ccc3c(c2)[C@H]2[C@H](CCN2C(=O)c2ccncc2)[C@H](CO)N3)cc1	.	/	/	/	/	.
COc1ccc(OC)c(/C=C/C(=O)Oc2ccc(C(C)=O)cc2)c1	/	.	.	.	.	-24.0
COc1ccc(-c2cc(C(=O)NCc3ccc(C(F)(F)F)cc3)[nH]n2)c(C)c1	.	.	.	.	.	-20
C[C@H]1CN([C@@H](C)CO)C(=O)c2cc(NC(=O)Cn3cnnn3)ccc2O[C@@H]1CN(C)S(=O)(=O)c1ccc(F)cc1	.	31.3	.	.	.	.
COc1cc(C2CC(=O)c3c(ccc4ccccc34)N2)ccc1O (centres undefined)	.	/	/	/	/	/
Cc1noc(C)c1S(=O)(=O)N(C)C[C@H]1OCc2ccccc2-c2c(n(C)c3ccccc23)C(=O)N([C@@H](C)CO)C[C@H]1C	.	.	.	.	.	.
CS(=O)(=O)N1C[C@@H]2C(c3ccccc3)[C@H](C1)N2Cc1ccc(F)cc1 (some centres undefined)	/	/	/	/	/	.
Nc1ccccc1N1C(=O)c2cccc3cccc(c23)C1=O	/	.	/	.	.	.
SMILES	E-sel inducer	SIRT5 block	ERAP1 inh	S100A4 inh HTS	MLL AF4-AF9 inh	rRNA inh HTS
CCOC(=O)N1CCc2c(sc(NC(=O)c3ccc(S(=O)(=O)N4CCCC4)cc3)c2C#N)C1	/	.	31.2	.	.	.
COc1ccc(NC(=O)Nc2ccc3c(c2)C(=O)N([C@@H](C)CO)C[C@@H](C)[C@@H](CN(C)Cc2ccc(C(F)(F)F)cc2)O3)cc1	.	20	.	.	.	.
O=C(c1c[nH]c(C(=O)C(Cl)(Cl)Cl)c1)c1ccc(F)cc1Cl	/	.	.	.	.	-35.5
O=S(=O)(Nc1ccccc1N1CCOCC1)c1ccccc1C(F)(F)F	.	.	.	.	.	.
O=C(COc1ccccc1Cl)Nc1cccc(S(=O)(=O)N2CCCC2)c1	/	.	.	.	.	-34.4
COc1cccc(N2CCN(C(=O)CCSCc3ccccc3F)CC2)c1	/	.	.	.	.	-34.9
CC(C)NC(=O)N(C)C[C@@H]1Oc2cc(C#CC3CC3)ccc2S(=O)(=O)N([C@@H](C)CO)C[C@@H]1C	.	.	.	.	.	.
CNC[C@@H]1Oc2c(NC(=O)C3CC3)cccc2C(=O)N([C@@H](C)CO)C[C@H]1C	.	/	/	/	.	.
COc1ccc(S(=O)(=O)Nc2ccc3c(c2)C(=O)N([C@@H](C)CO)C[C@@H](C)[C@H](CN(C)S(=O)(=O)c2ccc(Cl)cc2)OCCCC[C@@H](C)O3)cc1	.	15.6	.	.	.	.
Cc1ccc(-n2cc(CNCCc3cscn3)c(-c3ccc(F)cc3)n2)cc1	.	.	.	.	.	.
Cc1cc(C(c2ccc(O)cc2)c2cc(C)c(O)cc2C)c(C)cc1O	/	.	.	.	.	-37.4
COc1ccc(C(=O)Nc2nnc(CC(=O)N/N=C/c3ccc(O)cc3O)s2)cc1	.	17	.	.	.	.
CC(C)(C)C(=O)c1sc(Nc2ccccc2)nc1N	/	.	.	.	.	-39.1
CCN(CC)S(=O)(=O)c1ccc(NC(=O)C2CCCN(C(=O)c3ccc(Cl)cc3)C2)cc1 (centres undefined)	/	.	.	.	.	-22.7
CC(=O)N1C[C@@H]2C(c3ccccc3)[C@H](C1)N2C(=O)NC(C)C (some centres undefined)	/	/	/	/	/	.
N/C(=N\OC(=O)c1ccc(Cl)cc1[N+](=O)[O-])c1ccccn1	/	.	.	.	.	.
COc1ccc(CN(C)C[C@@H]2Oc3c(NC(=O)c4cnccn4)cccc3C(=O)N([C@@H](C)CO)C[C@H]2C)cc1	53.7	.	.	.	.	.
COc1ccc(OC)c(NC(=O)COC(=O)c2c3c(nc4ccccc24)CCCC3)c1	/	.	.	.	.	-27.5
O=S(=O)(O)c1cccc2cccc(Nc3ccccc3)c12	.	57.0	42.7	.	.	.
NNC(=O)c1ccc(COc2ccc3ccccc3c2)cc1	.	.	/	.	.	.
COCCCn1c(=O)/c(=C\c2ccccc2OC(F)F)s/c1=C(/C#N)C(N)=O	37.6	.	.	.	.	.
C[C@@H]1CN([C@H](C)CO)C(=O)c2cc(N(C)C)ccc2O[C@@H]1CN(C)Cc1ccc(Oc2ccccc2)cc1	.	.	.	.	51.5	.
C[C@H](CO)N1C[C@H](C)[C@H](CN(C)CC2CC2)Oc2ncc(C#CC3(O)CCCC3)cc2C1=O	.	18	.	.	.	.
COc1ccc(C(=O)Nc2ccc3ccccc3c2)c(OC)c1	/	.	.	.	.	-27.5
